From ChEMBL document CHEMBL1641508, “Effect of structurally constrained oxime-ether linker on PPAR subtype selectivity: Discovery of a novel and potent series of PPAR-pan agonists” (Bioorg Med Chem, 2011)
The source made the active and inactive calls. No cut-off for these calls is given here.

Legend:
Mus musculus [1] = assay: Antihyperglycemic activity in db/db mouse assessed as reduction of serum glucose level at 3 mg/kg, po qd for 14 days relative to control; assay type: functional; set-up: scale not given: the % may be the effect or the level left
How it was run: (§1)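 Male db/db mice, 12–14 weeks, 30–40 g, tail-bled before the study. Groups of six were matched for plasma glucose, TG and TC. Dosing was oral once daily for 14 days, with vehicle 0.5% methylcellulose in water, and mice were fed ad libitum. About 1 h after the last dose, mice were tail-bled and serum/plasma glucose and TG measured. Values are % change versus vehicle-treated mice, mean ± SD (n = 6).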

Mus musculus [2] = assay: Antihyperlipidemic activity in db/db mouse assessed as reduction of serum triglyceride level at 3 mg/kg, po qd for 14 days relative to control; assay type: functional; set-up: scale not given: the % may be the effect or the level left; how it was run: as §1
[3] = biological target: T1, Peroxisome proliferator-activated receptor alpha (Homo sapiens) (UniProt Q07869); assay: Agonist activity at human PPARalpha expressed in HepG2 cells co-transfected with PPRE3-TK-luc assessed as beta-galactosidase activity after 20 to 22 hrs by luciferase based transactivation assay relative to WY-14643; assay type: functional, cell-based
T1 sequence (whole entry): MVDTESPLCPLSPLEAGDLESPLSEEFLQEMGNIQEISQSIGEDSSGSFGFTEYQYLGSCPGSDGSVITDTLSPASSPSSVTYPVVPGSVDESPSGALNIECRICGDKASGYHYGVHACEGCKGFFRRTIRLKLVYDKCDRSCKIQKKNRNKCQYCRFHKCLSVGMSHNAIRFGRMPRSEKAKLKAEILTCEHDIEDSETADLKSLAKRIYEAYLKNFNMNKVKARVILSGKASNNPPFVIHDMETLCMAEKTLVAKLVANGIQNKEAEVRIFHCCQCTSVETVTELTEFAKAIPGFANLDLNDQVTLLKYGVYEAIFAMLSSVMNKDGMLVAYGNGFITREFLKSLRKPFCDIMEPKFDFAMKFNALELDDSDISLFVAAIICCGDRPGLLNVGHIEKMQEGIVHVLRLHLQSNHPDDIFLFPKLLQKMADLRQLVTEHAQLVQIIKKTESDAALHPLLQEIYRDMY
How it was run: (§2)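 HepG2 (MEM, 10% FBS, NEAA, pyruvate, pen/strep) seeded 400,000 cells/well, transfected (Superfect) with pSG5 vector carrying full-length hPPAR cDNA plus PPRE3-TK-luc; 3 h at 37 °C, 5% CO2, then ligand-containing medium added, 20–22 h.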

[4] = biological target: T2, Peroxisome proliferator-activated receptor delta (Homo sapiens) (UniProt Q03181); assay: Agonist activity at human PPARdelta expressed in HepG2 cells co-transfected with PPRE3-TK-luc assessed as beta-galactosidase activity after 20 to 22 hrs by luciferase based transactivation assay relative to GW-501516; assay type: functional, cell-based; how it was run: as §2
T2 sequence (whole entry): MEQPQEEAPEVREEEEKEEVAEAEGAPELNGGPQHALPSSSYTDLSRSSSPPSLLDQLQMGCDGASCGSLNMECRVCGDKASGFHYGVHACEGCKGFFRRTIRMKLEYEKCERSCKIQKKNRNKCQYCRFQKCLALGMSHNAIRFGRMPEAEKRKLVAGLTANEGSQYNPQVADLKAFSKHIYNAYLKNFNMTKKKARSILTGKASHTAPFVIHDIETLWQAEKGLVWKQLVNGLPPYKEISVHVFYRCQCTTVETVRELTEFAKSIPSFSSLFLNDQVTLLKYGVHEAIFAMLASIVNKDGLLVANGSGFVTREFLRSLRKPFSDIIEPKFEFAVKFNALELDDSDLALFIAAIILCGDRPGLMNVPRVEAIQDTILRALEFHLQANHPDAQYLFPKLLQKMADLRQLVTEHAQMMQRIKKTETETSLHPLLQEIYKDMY

[5] = biological target: T3, Peroxisome proliferator-activated receptor alpha (Homo sapiens, UniProt Q07869); assay: Agonist activity at human PPARalpha expressed in HepG2 cells co-transfected with PPRE3-TK-luc assessed as beta-galactosidase activity after 20 to 22 hrs by luciferase based transactivation assay; assay type: functional, cell-based
T3 sequence (Q07869 whole entry): T1 sequence (whole entry)

[6] = biological target: T4, Peroxisome proliferator-activated receptor gamma (Homo sapiens, UniProt P37231); assay type: functional, cell-based, HepG2
T4 sequence (P37231 whole entry): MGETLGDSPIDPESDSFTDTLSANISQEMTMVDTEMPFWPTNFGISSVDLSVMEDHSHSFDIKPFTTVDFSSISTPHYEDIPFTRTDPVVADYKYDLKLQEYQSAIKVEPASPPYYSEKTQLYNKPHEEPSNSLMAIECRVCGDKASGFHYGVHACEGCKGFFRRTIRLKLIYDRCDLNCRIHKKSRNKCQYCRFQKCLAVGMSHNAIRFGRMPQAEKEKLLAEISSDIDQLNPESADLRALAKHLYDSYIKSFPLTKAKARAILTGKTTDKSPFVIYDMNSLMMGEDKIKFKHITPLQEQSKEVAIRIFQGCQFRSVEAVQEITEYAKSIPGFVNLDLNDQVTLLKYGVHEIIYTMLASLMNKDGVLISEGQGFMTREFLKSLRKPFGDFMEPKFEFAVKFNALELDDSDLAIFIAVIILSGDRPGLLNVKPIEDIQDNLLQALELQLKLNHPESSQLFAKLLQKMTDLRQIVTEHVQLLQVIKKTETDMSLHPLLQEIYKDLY

[7] = biological target: T5, Peroxisome proliferator-activated receptor delta (Homo sapiens, UniProt Q03181); assay: Agonist activity at human PPARdelta expressed in HepG2 cells co-transfected with PPRE3-TK-luc assessed as beta-galactosidase activity after 20 to 22 hrs by luciferase based transactivation assay; assay type: functional, cell-based
T5 sequence (Q03181 whole entry): T2 sequence (whole entry)

Mus musculus [8] = assay: Antihyperglycemic activity in db/db mouse assessed as reduction of serum glucose level at 10 mg/kg, po qd for 14 days relative to control; assay type: functional; set-up: scale not given: the % may be the effect or the level left; how it was run: as §1
Mus musculus [9] = assay: Antihyperlipidemic activity in db/db mouse assessed as reduction of serum triglyceride level at 10 mg/kg, po qd for 14 days relative to control; assay type: functional; set-up: scale not given: the % may be the effect or the level left; how it was run: as §1
Syrian golden hamster [10] = assay: Antihyperlipidemic activity in high fat-high cholesterol-fructose fed hamster assessed as increase of serum HDL-cholesterol level at 10 mg/kg, po qd for 14 days; assay type: functional, organism-based; set-up: dose 10 mg/kg; conditions: Mesocricetus auratus
Syrian golden hamster [11] = assay: Antihyperlipidemic activity in high fat-high cholesterol-fructose fed hamster assessed as decrease of serum LDL-cholesterol level at 10 mg/kg, po qd for 14 days; assay type: functional, organism-based; set-up: dose 10 mg/kg; conditions: Mesocricetus auratus

`CCO[C@@H](Cc1ccc(OCCc2ccc(OS(C)(=O)=O)cc2)cc1)C(=O)O` [TESAGLITAZAR] gave an Activity (Mus musculus [1]) of -60.2% and an Activity (Mus musculus [2]) of -54.4%.
`CCC/C(=N\OCc1nc(-c2ccccc2)oc1C)c1ccc(OCC(=O)O)c(C)c1` showed an Emax [3] of 14.1% and an Emax [4] of 51.7%.
`C/C(=N\OCc1sc(-c2ccc(C(F)(F)F)cc2)nc1C)c1ccc(OCC(=O)O)cc1` showed an Emax [3] of 86.2% and an Emax [4] of 60.6%.
`Cc1cc(/C(=N/OCc2sc(-c3ccc(C(F)(F)F)cc3)nc2C)C2CCCCC2)ccc1OCC(=O)O` showed an Emax [3] of 57.9%, an EC50 [5] of 1.6 µM and an EC50 [6] of 1 µM. The Emax [4] was 98.7% and the EC50 [7] was 0.7 µM.
For `C/C(=N\OCc1sc(-c2ccc(C(F)(F)F)cc2)nc1C)c1ccc(OCC(=O)O)c(C)c1`, the Emax [3] was 99.8%, the EC50 [5] was 0.008 µM and the EC50 [6] was 0.006 µM. For the same compound, the Emax [4] was 90.1%, the EC50 [7] was 0.01 µM and the Activity (Mus musculus [8]) was -23.2%. For the same compound, the Activity (Mus musculus [9]) was -36.5%, the Activity (Syrian golden hamster [10]) was “Active” and the Activity (Syrian golden hamster [11]) was “Active”.
With `Cc1cc(/C(=N/OCc2nc(-c3ccccc3)oc2C)C2CCCCC2)ccc1OCC(=O)O` the Emax [3] was 9.7% and the Emax [4] was 58.8%.
Work on `CC/C(=N\OCc1nc(-c2ccccc2)oc1C)c1ccc(OCC(=O)O)cc1` yielded an Emax [3] of 42.5% and an Emax [4] of 46.4%.
`C/C(=N\OCc1nc(-c2ccc(C)cc2)oc1C)c1ccc(OCC(=O)O)c(C)c1` was tested, and the Emax [3] was 45.3%, the EC50 [5] was 0.15 µM and the EC50 [6] was 0.4 µM. For the same compound, the Emax [4] was 67.6% and the EC50 [7] was 0.3 µM.
Work on `CCC/C(=N\OCc1nc(-c2ccc(C)cc2)oc1C)c1ccc(OCC(=O)O)c(C)c1` yielded an Emax [3] of 33.3% and an Emax [4] of 46.8%.
Work on `CC/C(=N\OCc1sc(-c2ccc(C(F)(F)F)cc2)nc1C)c1ccc(OCC(=O)O)c(C)c1` yielded an Emax [3] of 96.4%, an EC50 [5] of 0.12 µM and an EC50 [6] of 0.8 µM. It also gave an Emax [4] of 61.9% and an EC50 [7] of 0.8 µM.
Work on `CC/C(=N\OCc1sc(-c2ccc(C(F)(F)F)cc2)nc1C)c1ccc(OCC(=O)O)cc1` yielded an Emax [3] of 97.5% and an Emax [4] of 41.4%.
`CC/C(=N\OCc1nc(-c2ccc(C)cc2)oc1C)c1ccc(OCC(=O)O)cc1` was tested, and the Emax [3] was 68.5% and the Emax [4] was 49.2%.
With `C/C(=N\OCc1nc(-c2ccc(C)cc2)oc1C)c1ccc(OCC(=O)O)cc1` the Emax [3] was 51.1% and the Emax [4] was 48.1%.
`C/C(=N\OCc1nc(-c2ccccc2)oc1C)c1ccc(OCC(=O)O)c(C)c1` gave an Emax [3] of 84.5%, an EC50 [5] of 0.5 µM and an EC50 [6] of 0.3 µM. For the same compound, the Emax [4] was 74.5%, the EC50 [7] was 0.8 µM and the Activity (Mus musculus [8]) was -59.9%. The Activity (Mus musculus [9]) was -52.4%, the Activity (Syrian golden hamster [10]) was “Active” and the Activity (Syrian golden hamster [11]) was “Active”.
Work on `C/C(=N\OCc1nc(-c2ccccc2)oc1C)c1ccc(OCC(=O)O)cc1` yielded an Emax [3] of 58.8% and an Emax [4] of 52.1%.
Compound `CC(C)(Oc1ccc(CCNC(=O)c2ccc(Cl)cc2)cc1)C(=O)O` [BEZAFIBRATE] has an EC50 [6] of 57.2 µM and an EC50 [7] of 18.9 µM.
`Cc1ccc(-c2nc(CO/N=C(/c3ccc(OCC(=O)O)c(C)c3)C3CCCCC3)c(C)o2)cc1` was tested, and the Emax [3] was 14.1% and the Emax [4] was 56.6%.
With `CC/C(=N\OCc1nc(-c2ccc(C)cc2)oc1C)c1ccc(OCC(=O)O)c(C)c1` the Emax [3] was 72.6% and the Emax [4] was 56.3%.
Compound `Cc1cc(SCc2sc(-c3ccc(C(F)(F)F)cc3)nc2C)ccc1OCC(=O)O` has an Emax [3] of 76.9%.
Compound `CC/C(=N\OCc1nc(-c2ccccc2)oc1C)c1ccc(OCC(=O)O)c(C)c1` has an Emax [3] of 56.4% and an Emax [4] of 72.3%.
Work on `CCC/C(=N\OCc1sc(-c2ccc(C(F)(F)F)cc2)nc1C)c1ccc(OCC(=O)O)c(C)c1` yielded an Emax [3] of 58.7% and an Emax [4] of 48.3%.
